In general, inhibition in vivo refers to the relative decrease from the control value, in per cent. As usually defined, the inhibition is the relative decrease from the control value, in per cent. The pKi is the Ki on a negative log10 scale, so that one unit is a factor of ten.

The results in this text go back to ChEMBL document CHEMBL2021876, “New pyridobenzoxazepine derivatives derived from 5-(4-methylpiperazin-1-yl)-8-chloro-pyrido[2,3-b][1,5]benzoxazepine (JL13): chemical synthesis and pharmacological evaluation” (J Med Chem, 2012).

pKi: −log10 of the molar value.

In one series the test system is Hippocampus. Put plainly: In vivo displacement of [3H]Ketanserin from 5HT2A receptor in Sprague-Dawley rat hippocampus CA3 region at 13.75 mg/kg, ip qd for 28 days by autoradiography relative to control. Format: functional. The note with it: route intraperitoneal. In outline:
(§1)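 Rats (male Sprague-Dawley, N = 8/group) given daily ip injections for 28 days versus vehicle. Brain sections preincubated 1 h RT in 50 mM Tris-HCl pH 7.7, then 1 h RT with 3.0 nM [3H]ketanserin plus 1 μM prazosin and 100 nM tetrabenazine. Nonspecific: 1 μM methysergide. Washes 2 × 30 min ice-cold. Readout fmol/mg tissue as % of control, mean ± SEM.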
Background: Displacement assays read how much labelled ligand stays bound in the presence of the test substance.

A short description of series [1]: In vivo displacement of [3H]Ketanserin from 5HT2A receptor in Sprague-Dawley rat entorhinal cortex at 13.75 mg/kg, ip qd for 28 days by autoradiography relative to control. Format: functional. The note with it: route intraperitoneal. In a few lines: as §1
Series [2] deals with D(2) dopamine receptor (Rattus norvegicus) (UniProt P61169). As to the kind of experiment: In vivo displacement of [3H]Nemonapride from dopamine D2 receptor in Sprague-Dawley rat entorhinal cortex at 13.75 mg/kg, ip qd for 28 days by autoradiography relative to control. The arrangement: dose 13.75 mg/kg. Format: functional, organism-based. In outline:
(§2)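 Male Sprague-Dawley rats, N = 8/group, daily ip dosing for 28 days with vehicle controls; cryostat sections (10 μm) preincubated 1 h RT. Incubation 1 h RT in 50 mM Tris-HCl pH 7.4, 120 mM NaCl, 5 mM KCl, 2 mM CaCl2, 1 mM MgCl2 with 1 nM [3H]nemonapride, 0.5 μM DTG, 0.1 μM pindolol. Nonspecific: 10 μM S(−)-sulpiride. Values fmol/mg tissue, % of control.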

The nature of series [3]: In vivo displacement of [3H]Nemonapride from dopamine D4 receptor in Sprague-Dawley rat medial-prefrontal cortex at 13.75 mg/kg, ip qd for 28 days by autoradiography relative to control. It counts as functional. The note with it: route intraperitoneal.
Series [4] in a line: In vivo displacement of [3H]Nemonapride from dopamine D4 receptor in Sprague-Dawley rat nucleus accumbens at 13.75 mg/kg, ip qd for 28 days by autoradiography relative to control. The note with it: route intraperitoneal. Format: functional.
Series [5] in a line: In vivo displacement of [3H]Nemonapride from dopamine D4 receptor in Sprague-Dawley rat entorhinal cortex at 13.75 mg/kg, ip qd for 28 days by autoradiography relative to control. Particulars: route intraperitoneal. Format: functional.
For series [6], the target named is T1, Serotonin 1a (5-HT1a) receptor/Adrenergic receptor alpha-1 (Rattus norvegicus) (UniProt P15823+P23944+P43140+P19327). As to the kind of experiment: In vivo displacement of [3H]8-OH-DPAT from 5HT1A receptor in Sprague-Dawley rat dorsolateral frontal cortex at 13.75 mg/kg, ip qd for 28 days by autoradiography relative to control. Also noted: dose 13.75 mg/kg. It counts as functional, organism-based. In a few lines:
(§3)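 Male Sprague-Dawley rats (200−225 g, N = 8/group) dosed ip once daily for 28 days, vehicle controls, decapitated; 10 μm frozen coronal sections. Preincubation 1 h RT in 50 mM Tris-HCl pH 7.6, 0.1% ascorbic acid, 4 mM CaCl2, 10 μM pargyline; then 1 h RT with 2.0 nM [3H]8-OH-DPAT. Nonspecific: 1 μM 5-HT. Saturating conditions; binding in fmol/mg tissue, % of control, mean ± SEM.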

The target of series [7] is T1, Serotonin 1a (5-HT1a) receptor/Adrenergic receptor alpha-1 (Rattus norvegicus). Put plainly: In vivo displacement of [3H]8-OH-DPAT from 5HT1A receptor in Sprague-Dawley rat nucleus accumbens at 13.75 mg/kg, ip qd for 28 days by autoradiography relative to control. Format: functional, organism-based. The arrangement: dose 13.75 mg/kg. In outline:
as §3

The subject of series [8] is Caudate-putamen. Put plainly: In vivo displacement of [3H]8-OH-DPAT from 5HT1A receptor in Sprague-Dawley rat lateral part of caudate putamen at 13.75 mg/kg, ip qd for 28 days by autoradiography relative to control. The note with it: route intraperitoneal. It counts as functional. In outline: as §3
Series [9] is described as follows: In vivo displacement of [3H]Ketanserin from 5HT2A receptor in Sprague-Dawley rat dorsolateral frontal cortex at 13.75 mg/kg, ip qd for 28 days by autoradiography relative to control. It counts as functional. Particulars: route intraperitoneal. In outline:
as §1

Series [10] in a line: In vivo displacement of [3H]Ketanserin from 5HT2A receptor in Sprague-Dawley rat nucleus accumbens at 13.75 mg/kg, ip qd for 28 days by autoradiography relative to control. Format: functional. Particulars: route intraperitoneal. In a few lines: as §1
Series [11] deals with Caudate-putamen. As to the kind of experiment: In vivo displacement of [3H]Ketanserin from 5HT2A receptor in Sprague-Dawley rat medial part of caudate putamen at 13.75 mg/kg, ip qd for 28 days by autoradiography relative to control. The note with it: route intraperitoneal. It counts as functional. In a few lines:
as §1

The subject of series [12] is Caudate-putamen. Put plainly: In vivo displacement of [3H]Ketanserin from 5HT2A receptor in Sprague-Dawley rat lateral part of caudate putamen at 13.75 mg/kg, ip qd for 28 days by autoradiography relative to control. Format: functional. Particulars: route intraperitoneal. In outline: as §1
Series [13] deals with 5-hydroxytryptamine receptor 2A (Homo sapiens, UniProt P28223). Put plainly: Displacement of [3H]ketanserin from human recombinant 5HT2A receptor expressed in CHO cells after 60 mins by liquid scintillation counting. Format: cell-based.
Chain of 5-hydroxytryptamine receptor 2A (P28223 whole entry): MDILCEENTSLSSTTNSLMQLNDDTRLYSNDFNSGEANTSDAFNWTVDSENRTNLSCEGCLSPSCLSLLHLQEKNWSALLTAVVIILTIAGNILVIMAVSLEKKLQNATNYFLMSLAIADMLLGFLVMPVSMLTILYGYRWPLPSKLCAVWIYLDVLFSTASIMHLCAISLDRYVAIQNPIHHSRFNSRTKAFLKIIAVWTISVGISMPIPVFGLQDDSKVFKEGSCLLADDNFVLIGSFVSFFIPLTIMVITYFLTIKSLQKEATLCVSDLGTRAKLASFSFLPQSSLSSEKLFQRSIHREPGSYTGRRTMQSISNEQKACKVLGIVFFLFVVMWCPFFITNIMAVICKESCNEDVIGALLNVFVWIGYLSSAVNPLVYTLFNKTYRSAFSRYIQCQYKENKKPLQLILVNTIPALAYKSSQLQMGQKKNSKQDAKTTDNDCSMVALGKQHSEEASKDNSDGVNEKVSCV
Series [14] has as its target T2, 5-hydroxytryptamine receptor 1A (Homo sapiens, UniProt P08908).
T2 sequence (P08908 whole entry): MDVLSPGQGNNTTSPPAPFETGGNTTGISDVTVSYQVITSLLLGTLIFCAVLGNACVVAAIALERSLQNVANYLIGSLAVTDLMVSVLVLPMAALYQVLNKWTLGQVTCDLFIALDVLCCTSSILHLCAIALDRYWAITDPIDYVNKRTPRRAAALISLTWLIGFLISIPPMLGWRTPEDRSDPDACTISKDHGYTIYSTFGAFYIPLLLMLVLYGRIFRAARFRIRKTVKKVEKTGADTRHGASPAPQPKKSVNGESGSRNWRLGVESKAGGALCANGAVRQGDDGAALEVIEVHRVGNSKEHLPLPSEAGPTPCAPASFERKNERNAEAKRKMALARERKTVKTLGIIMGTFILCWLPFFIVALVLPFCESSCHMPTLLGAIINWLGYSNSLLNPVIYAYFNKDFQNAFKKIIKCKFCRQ
Put plainly: Displacement of [3H]8-OH-DPAT from human recombinant 5HT1A receptor expressed in CHO cells after 60 mins by liquid scintillation counting. Format: cell-based.

Series [15] can be described thus: Lipophilicity, log K of the compound in IAM-PC-DD2 HPLC column by UV method. It counts as physicochemical. The note with it: artificial membrane.
Series [16] can be described thus: In vivo displacement of [3H]SCH-23390 from dopamine D1 receptor in Sprague-Dawley rat nucleus accumbens at 13.75 mg/kg, ip qd for 28 days by autoradiography relative to control. It counts as functional. The note with it: route intraperitoneal. In a few lines: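 Forebrain sections from male Sprague-Dawley rats (N = 8/group) after 28 days of daily ip injections versus vehicle. Incubation 1 h RT in 50 mM Tris-HCl pH 7.4, 120 mM NaCl, 5 mM KCl, 2 mM CaCl2, 1 mM MgCl2 with 1 nM [3H]SCH-23390 and 100 nM ketanserin. Nonspecific: 1 μM cis-flupenthixol. Saturating conditions; fmol/mg tissue, % of control.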

Series [17] deals with D(2) dopamine receptor (Rattus norvegicus) (UniProt P61169). Put plainly: In vivo displacement of [3H]Nemonapride from dopamine D2 receptor in Sprague-Dawley rat medial-prefrontal cortex at 13.75 mg/kg, ip qd for 28 days by autoradiography relative to control. Format: functional, organism-based. The arrangement: dose 13.75 mg/kg. In a few lines:
as §2

The target is the same in series [18]. Put plainly: In vivo displacement of [3H]Nemonapride from dopamine D2 receptor in Sprague-Dawley rat nucleus accumbens at 13.75 mg/kg, ip qd for 28 days by autoradiography relative to control. It counts as functional, organism-based. Also noted: dose 13.75 mg/kg. In a few lines: as §2
Series [19] concerns Caudate-putamen. As to the kind of experiment: In vivo displacement of [3H]Nemonapride from dopamine D2 receptor in Sprague-Dawley rat medial of caudate putamen at 13.75 mg/kg, ip qd for 28 days by autoradiography relative to control. It counts as functional. The note with it: route intraperitoneal. In a few lines:
as §2

Chain of D(2) dopamine receptor (Rattus norvegicus) (P61169 whole entry): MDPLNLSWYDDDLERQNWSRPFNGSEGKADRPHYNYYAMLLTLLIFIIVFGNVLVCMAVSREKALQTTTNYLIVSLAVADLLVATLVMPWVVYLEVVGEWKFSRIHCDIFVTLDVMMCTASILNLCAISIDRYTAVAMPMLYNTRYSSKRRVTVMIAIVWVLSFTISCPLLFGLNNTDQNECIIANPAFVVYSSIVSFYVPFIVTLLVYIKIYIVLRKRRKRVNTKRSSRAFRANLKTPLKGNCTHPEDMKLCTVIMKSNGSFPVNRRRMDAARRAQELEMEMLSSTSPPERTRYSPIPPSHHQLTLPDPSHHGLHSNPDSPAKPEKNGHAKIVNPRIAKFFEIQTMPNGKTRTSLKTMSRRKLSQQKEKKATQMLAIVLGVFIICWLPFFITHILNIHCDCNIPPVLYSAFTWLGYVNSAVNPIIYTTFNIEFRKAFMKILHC

Turning to `Clc1ccc2c(c1)N=C(N1CCNCC1)c1cccnc1O2`, the inhibition in vivo at 13.75 mg/kg amounted to 92% in the series with Hippocampus; 90% in series [1]; 110% in series [3]; 178% in series [4]; 103% in series [5]; 95% in the series on Caudate-putamen [8]. Further, the inhibition in vivo at 13.75 mg/kg in [9] amounted to 53%; in series [10], 98%; in the series on Caudate-putamen [11], 87%; in the series with Caudate-putamen [12] it was 107%; in series [16] it was 128%; in the series on Caudate-putamen [19] it was 110%. The inhibition in series [2] amounted to 96%; in series [6] it was 141%; in series [7], 88%; in series [17], 141%; in series [18], 140%. The results for the pKi in series [13] and in series [14] were 6.88 and 6.43, respectively. In addition, the “log K” value in series [15] was found to be 2.68.
